The text below walks through data of ChEMBL document CHEMBL1130349, “Synthesis and structure-activity relationships of a new model of arylpiperazines. 3.1 2-[omega-(4-arylpiperazin-1-yl)alkyl]perhydropyrrolo- [1,2-c]imidazoles and -perhydroimidazo[1,5-a]pyridines: study of the influence of the terminal amide fragment on 5-HT1A affinity/selectivity” (J Med Chem, 1997).

Molecules are shown by their SMILES. pKi: −log10 of the molar value.

The target of assay [1] is T1, 5-hydroxytryptamine receptor 1A (Rattus norvegicus, UniProt P19327).
T1 sequence (P19327 whole entry): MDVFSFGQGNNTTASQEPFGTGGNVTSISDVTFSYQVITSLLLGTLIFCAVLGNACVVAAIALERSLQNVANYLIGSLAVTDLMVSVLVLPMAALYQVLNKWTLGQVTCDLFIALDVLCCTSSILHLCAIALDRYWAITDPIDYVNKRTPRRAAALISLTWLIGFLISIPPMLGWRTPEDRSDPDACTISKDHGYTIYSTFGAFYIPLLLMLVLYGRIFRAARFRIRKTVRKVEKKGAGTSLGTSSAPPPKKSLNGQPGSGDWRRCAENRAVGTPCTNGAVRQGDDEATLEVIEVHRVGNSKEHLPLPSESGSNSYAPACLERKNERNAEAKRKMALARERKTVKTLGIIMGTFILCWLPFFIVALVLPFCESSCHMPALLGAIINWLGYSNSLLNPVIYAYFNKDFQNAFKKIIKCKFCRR
The assay is described as follows: Binding affinities against 5-hydroxytryptamine 1A receptor using [3H]8-OH-DPAT as radioligand in rat cerebral cortex membrane. In kind it is cell membranes. In a few lines:
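Rat cerebral cortex homogenised in ice-cold 50 mM Tris-HCl (pH 7.7), washed twice, preincubated 10 min at 37 °C. Membranes (~1 mg protein) incubated 15 min at 37 °C with 0.6 nM [3H]-8-OH-DPAT across several competitor concentrations. Nonspecific binding defined by 10 μM 5-HT. Two to four experiments, each in triplicate.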

The target in assay [2] is T2, Alpha-1A adrenergic receptor (Rattus norvegicus, UniProt P43140).
T2 sequence (P43140 whole entry): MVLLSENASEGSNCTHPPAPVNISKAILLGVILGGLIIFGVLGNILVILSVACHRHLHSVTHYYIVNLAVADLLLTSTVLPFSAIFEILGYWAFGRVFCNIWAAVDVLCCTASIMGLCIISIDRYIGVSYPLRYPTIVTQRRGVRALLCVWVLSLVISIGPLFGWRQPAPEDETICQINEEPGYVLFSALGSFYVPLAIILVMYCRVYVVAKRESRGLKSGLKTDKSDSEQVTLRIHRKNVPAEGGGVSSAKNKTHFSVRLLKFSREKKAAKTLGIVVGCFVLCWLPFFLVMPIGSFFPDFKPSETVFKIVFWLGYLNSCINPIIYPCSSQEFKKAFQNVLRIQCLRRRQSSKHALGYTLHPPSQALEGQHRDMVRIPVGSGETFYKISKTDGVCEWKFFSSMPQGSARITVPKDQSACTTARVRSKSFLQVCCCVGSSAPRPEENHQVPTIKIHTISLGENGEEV
Kind of assay: Binding affinities against Alpha-1 adrenergic receptor (alpha1 adrenoceptor) using [3H]prazosin as radioligand in rat cerebral cortex membrane. The assay is classed as cell membranes. In a few lines:
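Radioligand binding run by a cited earlier method; values are means ± SEM of two to four experiments, each in triplicate.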

The nature of assay [3]: Selectivity ratio of serotonin and alpha receptor. Also on record: reference not given here.

By pKi is commonly meant −log10 of the Ki, conventionally taken in molar units. Regarding `FC(F)(F)c1cccc(N2CCN(CCCN3CC4CCCCN4C3)CC2)c1` (stereo not given), the figures for the negative logarithm of the Ki (pKi) in assay [1] and in assay [2] were 7.61 and 6.56, respectively. Moreover, in assay [3], the Ki ratio stood at 11.4.

As for `FC(F)(F)c1cccc(N2CCN(CCCCN3CC4CCCN4C3)CC2)c1` (stereo not given), the pKi in assay [1] is 7.91; in assay [2] it was 6.62. In assay [3], the Ki ratio came out at 19.5.

For the molecule `O=C1C2CCCN2C(=O)N1CCCN1CCN(c2cccc(C(F)(F)F)c2)CC1` (stereo not given), the pKi in assay [2] is 6.96. The Ki ratio in assay [3] came out at 28.7.

Consider `COc1ccccc1N1CCN(CCCCN2CC3CCCN3C2)CC1` (stereo not given), for which the negative-log Ki (pKi) in assay [1] was 7.76; in assay [2], 7.14. Besides, the Ki ratio in assay [3] was 4.1.

For `FC(F)(F)c1cccc(N2CCN(CCCN3CC4CCCN4C3)CC2)c1` (stereo not given), the pKi in assay [1] is 7.54; in assay [2] it was 6.44. In addition, in assay [3], the Ki ratio was found to be 12.5.

`COc1ccccc1N1CCN(CCCN2C(=O)C3CCCN3C2=O)CC1` (stereo not given) gave a negative logarithm of the Ki (pKi) in assay [2] of 8.51. Also, in assay [3], the Ki ratio amounted to 0.7.

`O=C1C2CCCCN2C(=O)N1CCCCN1CCN(c2cccc(C(F)(F)F)c2)CC1` (stereo not given): the pKi in assay [2] is 7.14. In addition, the Ki ratio in assay [3] is 7.3.

Take `O=C1C2CCCN2C(=O)N1CCCCN1CCN(c2cccc(Cl)c2)CC1` (stereo not given): the pKi in assay [2] is 8.02. Moreover, the Ki ratio in assay [3] was 0.8.

For the molecule `COc1ccccc1N1CCN(CCCN2C(=O)C3CCCCN3C2=O)CC1` (stereo not given), the pKi in assay [2] is 8.00. In addition, the Ki ratio in assay [3] turned out to be 2.4.

As to `COc1ccccc1N1CCN(CCCCN2C(=O)C3CCCCN3C2=O)CC1` (stereo not given), the pKi in assay [2] was 8.07. The Ki ratio in assay [3] is 1.

For `COc1ccccc1N1CCN(CCCN2CC3CCCN3C2)CC1` (stereo not given), the values for the pKi in assay [1] and in assay [2] were 7.91 and 6.49, respectively. In addition, the Ki ratio in assay [3] stood at 26.

For `COc1ccccc1N1CCN(CCCN2CC3CCCCN3C2)CC1` (stereo not given), the pKi in assay [1] was 7.86; in assay [2], 6.66. For the same molecule, the Ki ratio in assay [3] amounted to 15.7.

Consider `Clc1cccc(N2CCN(CCCCN3CC4CCCN4C3)CC2)c1` (stereo not given), for which the results for the pKi in assay [1] and in assay [2] were 7.55 and 7.19, respectively. Further, the Ki ratio in assay [3] was 2.3.

For the molecule `O=C1C2CCCN2C(=O)N1CCCCN1CCN(c2cccc(C(F)(F)F)c2)CC1` (stereo not given), the negative logarithm of the Ki (pKi) in assay [2] is 7.19. Besides, the Ki ratio in assay [3] was 27.

For `Clc1cccc(N2CCN(CCCCN3CC4CCCCN4C3)CC2)c1` (stereo not given), the pKi in assay [1] is 7.61; in assay [2], 7.19. In addition, in assay [3], the Ki ratio turned out to be 2.6.

Take `O=C1C2CCCCN2C(=O)N1CCCN1CCN(c2cccc(C(F)(F)F)c2)CC1` (stereo not given): the negative-log Ki (pKi) in assay [2] is 7.04. In addition, in assay [3], the Ki ratio amounted to 15.9.

As to `COc1ccccc1N1CCN(CCCCN2CC3CCCCN3C2)CC1` (stereo not given), the values for the pKi in assay [1] and in assay [2] were 8.29 and 7.35, respectively. Besides, in assay [3], the Ki ratio was 8.8.

The molecule `COc1ccccc1N1CCN(CCCCN2C(=O)C3CCCN3C2=O)CC1` (stereo not given) gave a pKi in assay [2] of 8.08. For the same molecule, the Ki ratio in assay [3] worked out at 1.5.

Regarding `FC(F)(F)c1cccc(N2CCN(CCCCN3CC4CCCCN4C3)CC2)c1` (stereo not given), the figures for the pKi in assay [1] and in assay [2] were 7.82 and 6.94, respectively. In addition, the Ki ratio in assay [3] came out at 7.5.

For the molecule `O=C1C2CCCCN2C(=O)N1CCCCN1CCN(c2cccc(Cl)c2)CC1` (stereo not given), in assay [2], the negative logarithm of the Ki (pKi) is 7.92. Further, the Ki ratio in assay [3] was found to be 1.7.
